Experimental data from ChEMBL document CHEMBL1158781, “Indole alkaloids and other constituents of Rauwolfia serpentina” (J Nat Prod, 2005).
Active and inactive are the calls of the source. The calls are words filed in the database; no cut-off is given here.

How the values were obtained:
[1] = target: T1, DNA topoisomerase 1 (Homo sapiens) (UniProt P11387); assay: (§1) Inhibition of human recombinant DNA topoisomerase1
T1 sequence (whole entry): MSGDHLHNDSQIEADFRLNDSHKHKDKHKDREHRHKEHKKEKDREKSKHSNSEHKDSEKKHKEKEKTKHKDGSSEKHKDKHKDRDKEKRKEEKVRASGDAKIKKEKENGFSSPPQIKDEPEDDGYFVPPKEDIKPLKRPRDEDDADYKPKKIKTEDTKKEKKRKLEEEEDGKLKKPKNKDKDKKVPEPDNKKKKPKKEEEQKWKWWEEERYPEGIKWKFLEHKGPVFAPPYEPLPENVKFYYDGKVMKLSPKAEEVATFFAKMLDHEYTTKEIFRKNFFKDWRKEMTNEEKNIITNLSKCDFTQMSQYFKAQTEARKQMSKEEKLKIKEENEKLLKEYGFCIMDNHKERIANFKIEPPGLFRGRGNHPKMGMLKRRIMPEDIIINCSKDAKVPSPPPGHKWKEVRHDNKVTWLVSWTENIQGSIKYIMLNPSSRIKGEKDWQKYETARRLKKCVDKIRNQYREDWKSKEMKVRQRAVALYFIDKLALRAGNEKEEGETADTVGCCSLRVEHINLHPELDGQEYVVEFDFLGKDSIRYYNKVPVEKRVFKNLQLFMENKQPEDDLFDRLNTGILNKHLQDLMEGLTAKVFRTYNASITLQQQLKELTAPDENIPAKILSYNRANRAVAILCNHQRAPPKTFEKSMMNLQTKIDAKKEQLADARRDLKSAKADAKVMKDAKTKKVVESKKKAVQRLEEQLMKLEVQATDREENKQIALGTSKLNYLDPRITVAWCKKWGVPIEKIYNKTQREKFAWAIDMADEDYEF
Outline: (§2)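 Recombinant human topo I (2 units) relaxing pBR322 DNA (0.25 µg). Buffer: 10 mM Tris-HCl pH 7.9, 1 mM EDTA, 150 mM NaCl, 0.1% BSA, 0.1 mM spermidine, 5% glycerol. Inhibitor added in 10% DMSO; 30 min at 37 °C. Sarkosyl stop, 1% agarose/TAE gel, EtBr stain, relaxed DNA seen under UV.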

Homo sapiens = species on record: Homo sapiens; assay: (§3) Inhibition of human recombinant DNA topoisomerase-2
Outline: (§4)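 Recombinant human topo II (2 units) relaxing supercoiled pUC19 DNA (0.25 µg). Inhibitor added in 10% DMSO; 30 min at 37 °C. Stopped with sarkosyl loading buffer, run on 1% agarose in TAE, EtBr stain, conversion to relaxed form scored under UV.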

HL-60 = assay: Cytotoxicity against human HL60 cells by MTT assay; assay type: functional, cell-based
Outline: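 HL-60 human promyelocytic leukemia cells grown in RPMI 1640 with 10% FBS, penicillin and streptomycin at 37 °C under 5% CO2. Cells plated at 3 × 10^5 per well with a range of alkaloid concentrations. Compounds supplied as 10 mM PBS stocks and diluted into growth medium just before use. Survival read out by MTT.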

[2] = as §3; outline: as §4
DNA topoisomerase 1 = target: T2, DNA topoisomerase 1 (Homo sapiens, UniProt P11387); assay: as §1; outline: as §2
T2 sequence (P11387 whole entry): T1 sequence (whole entry)

| SMILES | Activity [1] | Activity (Homo sapiens) | IC50 [2] [µM] | IC50 (DNA topoisomerase 1) [µM] | Activity (HL-60) | IC50 (HL-60) [µM] |
| --- | --- | --- | --- | --- | --- | --- |
| COC(=O)[C@H]1[C@H]2C[C@@H]3c4[nH]c5cc(OC)ccc5c4CCN3C[C@H]2C[C@@H](OC(=O)/C=C/c2cc(OC)c(OC)c(OC)c2)[C@@H]1OC | inactive | inactive | – | – | inactive | – |
| CC[C@@]1(O)C(=O)OCc2c1cc1n(c2=O)Cc2cc3ccccc3nc2-1 [CAMPTOTHECIN] | – | – | > 1000 | – | – | 130 |
| COc1cc([C@@H]2c3cc4c(cc3[C@@H](O[C@@H]3O[C@@H]5CO[C@@H](C)O[C@H]5[C@H](O)[C@H]3O)[C@H]3COC(=O)[C@H]23)OCO4)cc(OC)c1O [ETOPOSIDE] | – | – | 40 | > 1000 | – | 150 |
| O=C(O)[C@H]1[C@H]2C[C@@H]3c4[nH]c5ccccc5c4CCN3C[C@H]2CC[C@@H]1O [ISORAUHIMBINIC ACID] | – | – | 175 | 40 | – | 125 |
| COC(=O)[C@@H]1[C@H]2C[C@H]3c4[nH]c5ccccc5c4CCN3C[C@@H]2CC[C@@H]1O [YOHIMBINE] | inactive | inactive | 125 | 30 | inactive | 84 |

More lines, main results first:

| Activity [1] | Activity (Homo sapiens) | IC50 [2] [µM] | IC50 (DNA topoisomerase 1) [µM] | SMILES | Activity (HL-60) | IC50 (HL-60) [µM] |
| --- | --- | --- | --- | --- | --- | --- |
| inactive | inactive | – | – | COC(=O)[C@H]1[C@H]2C[C@@H]3c4[nH]c5ccccc5c4CCN3C[C@H]2CC(O)[C@@H]1O (stereo partly specified) | inactive | – |
| inactive | inactive | – | – | COC(=O)[C@H]1[C@H]2C[C@@H]3c4[nH]c5ccccc5c4CCN3C[C@H]2CC[C@@H]1O | inactive | – |
| – | – | 20 | 160 | COC(=O)[C@H]1[C@H]2C[C@@H]3c4[nH]c5cc(OC)ccc5c4CCN3C[C@H]2C[C@@H](OC(=O)c2cc(OC)c(OC)c(OC)c2)[C@@H]1OC [RESERPINE] | – | 67 |
